Laboratory results: publication PMC3158820 (ACS chemical biology, 2011)
Entries after “also recorded” stand apart in the source; their conditions may differ.

What was measured:
[1] = test system: human ClpXP; assay: Steady state peptidase activity assay; format: biochemical
[2] = test system: Lon in isolated rat liver mitochondria; assay: In organello degradation of 35S-labeled StAR in isolated mitochondria; format: cell-based
In short: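 ³⁵S-Met StAR precursor was made by in vitro transcription and reticulocyte-lysate translation, then imported for 30 min at 30 °C into rat liver mitochondria (600 µg) in HSB buffer with ATP, GTP, NADH and creatine kinase system. Non-imported protein was removed with trypsin on ice, then trypsin inhibitor. Pellets were chased at 30 °C ±inhibitor, TCA-precipitated, run on 12% SDS-PAGE with autoradiography, and bands quantified. Mean of 3 independent experiments, SEM, Student's t-test.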

[3] = target: T1, human Lon (Homo sapiens, UniProt P36776); assay: Inhibition of α-casein degradation by hLon; format: biochemical; conditions: 10 µM DBN93, 10 µM casein, 1 µM hLon, 5 mM ATP, SDS-PAGE
T1 sequence (P36776 68-959): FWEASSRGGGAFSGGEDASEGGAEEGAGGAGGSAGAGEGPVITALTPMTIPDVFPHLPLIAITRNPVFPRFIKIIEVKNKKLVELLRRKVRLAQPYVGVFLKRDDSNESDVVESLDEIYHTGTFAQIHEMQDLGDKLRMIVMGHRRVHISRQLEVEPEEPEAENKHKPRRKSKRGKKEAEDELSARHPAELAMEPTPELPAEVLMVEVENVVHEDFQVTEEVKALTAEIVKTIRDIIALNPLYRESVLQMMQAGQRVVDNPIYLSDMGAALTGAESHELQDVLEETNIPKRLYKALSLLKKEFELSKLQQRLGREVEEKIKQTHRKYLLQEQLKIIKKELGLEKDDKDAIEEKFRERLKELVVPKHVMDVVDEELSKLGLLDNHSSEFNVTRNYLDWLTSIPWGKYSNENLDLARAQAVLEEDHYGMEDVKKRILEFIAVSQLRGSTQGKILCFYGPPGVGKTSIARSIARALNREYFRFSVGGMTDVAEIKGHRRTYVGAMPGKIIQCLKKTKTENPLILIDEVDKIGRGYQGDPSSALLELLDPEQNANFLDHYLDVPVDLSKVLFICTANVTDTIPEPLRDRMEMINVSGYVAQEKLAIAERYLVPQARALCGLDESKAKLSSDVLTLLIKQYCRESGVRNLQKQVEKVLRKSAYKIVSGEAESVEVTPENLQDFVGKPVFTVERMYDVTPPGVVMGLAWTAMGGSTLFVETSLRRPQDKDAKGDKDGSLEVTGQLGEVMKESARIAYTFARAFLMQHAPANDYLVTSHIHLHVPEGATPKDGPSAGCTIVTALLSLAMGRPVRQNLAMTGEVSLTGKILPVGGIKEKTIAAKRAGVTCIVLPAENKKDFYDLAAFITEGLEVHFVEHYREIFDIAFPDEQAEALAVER
In short: (§1)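 Digests in 50 mM Tris pH 8.1, 15 mM Mg(OAc)₂, 5 mM DTT were run at 37 °C ±inhibitor. Aliquots were quenched with SDS loading dye at time points from 0 to 90 min, run on 12.5% SDS-PAGE and stained with Coomassie Blue.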

[4] = test system: S. Typhimurium Lon; conditions: cited from earlier work
[5] = target: T1, human Lon; assay: Time-dependent inhibition of human Lon peptidase activity; format: biochemical
[6] = test system: human ClpXP; assay: Inhibition of α-casein degradation by hClpXP; format: biochemical; conditions: 10 µM DBN93, 10 µM casein, 2 µM ClpX and 2 µM ClpP, 5 mM ATP, SDS-PAGE
In short: as §1

[7] = test system: human 20S proteasome; assay: Steady state peptidase activity assay; format: biochemical; conditions: 2 µM DBN93, 200 nM human 20S proteasome, 100 µM FRETN 89–98, 500 µM ATP
In short: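 Run in 50 mM HEPES pH 8.0, 5 mM Mg(OAc)₂, 2 mM DTT at 37 °C, with reactions started by adding 20S proteasome. Cleavage was read as fluorescence emission at 420 nm (ex 320 nm). Rate was taken from the slope of the linear phase of the time course.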

[8] = test system: HeLa mitochondrial lysate immunodepleted of Lon; assay: FRETN 89–98 cleavage in Lon-immunodepleted HeLa mitochondrial lysate; format: biochemical, human; conditions: 10 µM DBN93, 100 µM FRETN 89–98, 1 mM ATP; at least three trials
In short: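 Affinity-purified anti-hLon was incubated overnight at 4 °C with HeLa mitochondria in 25 mM Tris pH 7.5, 100 mM NaCl, 0.1% Tween 20. Protein A agarose was pelleted, and the supernatant was desalted into 50 mM KPi pH 7, 20% glycerol, 0.1% Tween 20, then Bradford-quantified. Emission at 420 nm (ex 320 nm) was read for 1 hr.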

[9] = S. Typhimurium Lon, error s.e.m.

Substance: dansyl-YRGIT-Abu-B(OH)2 [DBN93]
- inhibition of hClpXP ([1]; general statement): does not inhibit this protease; also recorded: not inhibited
- effect on cleavage of FRETN 89–98 by hClpXP ([1]; up to 4 µM DBN93 (1 and 4 µM, Figure 5a)): not affected
- inhibition of StAR degradation in mitochondria ([2]; 10 µM DBN93, 1 or 2 hr chase, rat mitochondria, n=3): inhibits degradation of StAR
- penetration of mitochondrial membranes ([2]; intact rat mitochondria, 10 µM DBN93, inferred from StAR degradation): can penetrate the mitochondrial membranes
- inhibition of α-casein degradation by hLon [3]: inhibited α-casein degradation by hLon
- inhibition of Lon ([4]; 4 µM DBN93 (condition of the hClpXP test)): completely inhibited
- k3 [4, 9]: 1.0 ± 0.3 × 10^5 M^−1s^−1
- k4 [4, 9]: 0.022 ± 0.007 s⁻¹
- k5 [4, 9]: 0.0032 ± 0.0003 s⁻¹
- k6 [4, 9]: 0.00028 ± 0.00002 s⁻¹
- time dependence of inhibition of hLon peptidase activity ([5]; Figure 3, panel a): inhibited by DBN93 in a time-dependent manner
- Ki* of hLon vs Ki* of bacterial Lon ([5]; overall inhibitor potency): comparable to the Ki* determined previously for bacterial Lon
- inhibition of α-casein degradation by hClpXP [6]: not by hClpXP
- inhibition of 20S proteasome catalyzed cleavage of FRETN 89–98 [7]: inhibited the cleavage; also recorded: inhibits
- effect on peptide cleavage in Lon-immunodepleted mitochondria [8]: no decrease in peptide cleavage
